Reference: ChEMBL document CHEMBL1250433, “Synthesis of 5-arylidene-2-amino-4-azolones and evaluation of their anticancer activity” (2010)

Columns and labels:
Format in all cases: functional
HL-60(TB) = assay: Cytotoxicity against human HL-60(TB) cells; details: for TGI: read-out: pTGI (converted)
Outline: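 Tested in the National Cancer Institute 60 human tumour cell line in vitro screen, which includes leukaemia lines. From the dose–response data, GI50 is the molar concentration giving 50% inhibition of net cell growth, TGI is total growth inhibition, and LC50 is 50% net cell kill. Values are expressed as Log GI50.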

UO-31 = assay: Cytotoxicity against human UO31 cells; details: for TGI: read-out: pTGI (converted)
Outline: (§1)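 Tested in the US National Cancer Institute 60 human tumour cell line screen. Dose-response parameters were calculated per cell line: GI50 (molar concentration giving 50% net growth inhibition), TGI (molar concentration giving total growth inhibition) and LC50 (molar concentration giving 50% net cell kill).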

CCRF-CEM = assay: Cytotoxicity against human CCRF-CEM cells; details: for TGI: read-out: pTGI (converted); outline: as §1
U-251 = assay: Cytotoxicity against human U251 cells; outline: as §1
HCT-15 = assay: Cytotoxicity against human HCT15 cells; outline: as §1
MDA-MB-435 = assay: Cytotoxicity against human MDA-MB-435 cells; details: for TGI: read-out: pTGI (converted); outline: as §1
RXF 393 = assay: Cytotoxicity against human RXF393 cells; outline: as §1
K562 = assay: Cytotoxicity against human K562 cells; outline: as §1
CAKI-1 = assay: Cytotoxicity against human Caki1 cells; details: for TGI: read-out: pTGI (converted); outline: as §1
NCI-H460 = assay: Cytotoxicity against human NCI-H460 cells; details: for TGI: read-out: pTGI (converted); outline: as §1
MCF7 = assay: Cytotoxicity against human MCF7 cells; details: for TGI: read-out: pTGI (converted); outline: as §1
OVCAR-3 = assay: Cytotoxicity against human OVCAR-3 cells; details: for TGI: read-out: pTGI (converted); outline: as §1
SR = assay: Cytotoxicity against human SR cells; details: for TGI: read-out: pTGI (converted); outline: as §1
RPMI-8226 = assay: Cytotoxicity against human RPMI8226 cells; outline: as §1
MOLT-4 = assay: Cytotoxicity against human MOLT4 cells; outline: as §1
NCI-H23 = assay: Cytotoxicity against human NCI-H23 cells; details: for TGI: read-out: pTGI (converted); outline: as §1
HOP-62 = assay: Cytotoxicity against human HOP62 cells; outline: as §1
SNB-75 = assay: Cytotoxicity against human SNB75 cells; outline: as §1
T47D = assay: Cytotoxicity against human T47D cells; outline: as §1
OVCAR-4 = assay: Cytotoxicity against human OVCAR4 cells; outline: as §1
KM12 = assay: Cytotoxicity against human KM12 cells; outline: as §1
HCT-116 = assay: Cytotoxicity against human HCT116 cells; outline: as §1
SW-620 = assay: Cytotoxicity against human SW620 cells; details: for TGI: read-out: pTGI (converted); outline: as §1
[1] = Cytotoxicity against human 786-O cells; outline: as §1
SF-295 = assay: Cytotoxicity against human SF295 cells; outline: as §1
COLO 205 = assay: Cytotoxicity against human COLO205 cells; outline: as §1
SF-268 = assay: Cytotoxicity against human SF268 cells; outline: as §1
M14 = assay: Cytotoxicity against human M14 cells; outline: as §1
HCC 2998 = assay: Cytotoxicity against human HCC2998 cells; outline: as §1
NCI/ADR-RES = assay: Cytotoxicity against human NCI/ADR-RES cells; outline: as §1

Compound: COc1cc(/C=C2\SC(Nc3ccc(O)cc3)=NC2=O)ccc1OCc1ccc(F)cc1
- GI50 (HL-60(TB)): 603 nM
- TGI (HL-60(TB)): 10200 nM
- GI50 (UO-31): 891 nM
- TGI (UO-31): 28800 nM
- GI50 (CCRF-CEM): 200 nM
- TGI (CCRF-CEM): 1150 nM

Compound: O=C1N=C(Nc2ccc(O)cc2)S/C1=C\c1ccc(Cl)cc1
- GI50 (HL-60(TB)): 437 nM
- TGI (HL-60(TB)): 10200 nM
- GI50 (U-251): 490 nM
- GI50 (HCT-15): 427 nM
- TGI (HCT-15; read-out: pTGI): > 100000 nM
- GI50 (MDA-MB-435): 398 nM
- TGI (MDA-MB-435): 1660 nM
- GI50 (RXF 393): 117 nM
- TGI (RXF 393; read-out: pTGI (converted)): 3980 nM
- GI50 (K562): 257 nM
- GI50 (CCRF-CEM): 851 nM
- TGI (CCRF-CEM): 10200 nM
- GI50 (CAKI-1): 501 nM
- TGI (CAKI-1): 6460 nM
- GI50 (NCI-H460): 977 nM
- TGI (NCI-H460): 87100 nM
- GI50 (MCF7): 50.1 nM
- TGI (MCF7): 219 nM
- GI50 (OVCAR-3): 162 nM
- TGI (OVCAR-3): 490 nM
- GI50 (SR): 145 nM
- TGI (SR): 525 nM
- GI50 (RPMI-8226): 407 nM
- TGI (RPMI-8226; read-out: pTGI): > 100000 nM
- GI50 (MOLT-4): 603 nM
- TGI (MOLT-4; read-out: pTGI (converted)): 17000 nM
- GI50 (NCI-H23): 562 nM
- TGI (NCI-H23): 3240 nM

Compound: O=C1N=C(Nc2ccc(O)cc2)S/C1=C\c1ccc(F)cc1
- GI50 (HOP-62): 427 nM
- TGI (HOP-62; read-out: pTGI (converted)): 13200 nM
- GI50 (UO-31): 955 nM
- TGI (UO-31): > 100000 nM
- GI50 (SNB-75): 407 nM
- TGI (SNB-75; read-out: pTGI): > 100000 nM
- GI50 (T47D): 661 nM
- TGI (T47D; read-out: pTGI): > 100000 nM
- GI50 (MDA-MB-435): 31.6 nM
- TGI (MDA-MB-435): 145 nM
- GI50 (OVCAR-4): 832 nM
- TGI (OVCAR-4; read-out: pTGI): > 100000 nM
- GI50 (KM12): 132 nM
- TGI (KM12; read-out: pTGI (converted)): 741 nM
- GI50 (HCT-116): 219 nM
- TGI (HCT-116; read-out: pTGI (converted)): 4370 nM
- GI50 (CAKI-1): 479 nM
- TGI (CAKI-1): 2450 nM
- GI50 (SW-620): 525 nM
- TGI (SW-620): > 100000 nM
- GI50 ([1]; 786-0): 309 nM
- TGI ([1]; 786-0, read-out: pTGI (converted)): 10000 nM
- GI50 (NCI-H460): 263 nM
- TGI (NCI-H460): 955 nM
- GI50 (MCF7): 35.5 nM
- TGI (MCF7): 115 nM
- GI50 (SF-295): 380 nM
- TGI (SF-295; read-out: pTGI (converted)): 1910 nM
- GI50 (OVCAR-3): 324 nM
- TGI (OVCAR-3): 562 nM
- GI50 (COLO 205): 631 nM
- TGI (COLO 205; read-out: pTGI): > 100000 nM
- GI50 (SF-268): 490 nM
- TGI (SF-268; read-out: pTGI (converted)): 4370 nM
- GI50 (SR): 537 nM
- TGI (SR): > 100000 nM
- GI50 (NCI-H23): 372 nM
- TGI (NCI-H23): 2090 nM
- GI50 (M14): 617 nM
- TGI (M14; read-out: pTGI (converted)): 11500 nM
- GI50 (HCC 2998): 562 nM
- TGI (HCC 2998; read-out: pTGI (converted)): 2140 nM
- GI50 (NCI/ADR-RES): 631 nM
- TGI (NCI/ADR-RES; read-out: pTGI (converted)): 3160 nM

Compound: O=C1N=C(Nc2cccc(O)c2)S/C1=C\C(Cl)=C/c1ccc([N+](=O)[O-])cc1
- GI50 (SW-620): 832 nM
- TGI (SW-620): 2630 nM
- GI50 (OVCAR-3): 372 nM
- TGI (OVCAR-3): 955 nM

Compound: O=C1N=C(Nc2cccc(O)c2)S/C1=C\c1ccc(Cl)cc1
- GI50 (OVCAR-3): 490 nM
- TGI (OVCAR-3): 2750 nM

Compound: CN(C1=NC(=O)/C(=C/c2cccc(Cl)c2Cl)S1)c1ccc(O)cc1
- GI50 (SR): 437 nM
- TGI (SR): 2630 nM
